Measured values as given in ChEMBL document CHEMBL4251593, “Nontoxic combretafuranone analogues with high in vitro antibacterial activity” (Eur J Med Chem, 2018).
In brackets after ≈: the same amount, converted by molar mass.

Assays:
[1] = system: Staphylococcus epidermidis; test: Antibacterial activity against Staphylococcus epidermidis HK6966/08 clinical isolate after 24 hrs by microdilution assay; assay type: functional; settings: HK6966/08, 24 h
Escherichia coli [2] = test: Antibacterial activity against Escherichia coli ATCC 8739 after 48 hrs by microdilution assay; assay type: functional; settings: ATCC 8739, 48 h
Summary of the method: (§1)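 Broth microdilution in Mueller-Hinton medium buffered to pH 7.4 (±0.2), with DMSO as diluent at no more than 2% final. Compounds were tested as 2-fold serial dilutions from 2000 to 0.488 µmol/l. The inoculum was 0.5 McFarland (1.5×10^8 cfu/ml). Plates were held at 37 °C and read visually at 24 and 48 h. MIC was taken as 95% growth inhibition versus control, determined twice in duplicate.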

MCF7 = test: Cytotoxicity against human MCF7 cells assessed as reduction in cell viability after 48 hrs by ATPlite-based luminescent assay; settings: MCF7, 48 h
HL-60 [3] = test: Induction of apoptosis in human HL60 cells assessed as caspase 3/7 activity after 24 hrs by caspase-glo luminescent assay; assay type: cell-based; settings: HL-60, 24 h
Summary of the method: (§2)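 Cells were seeded at 500 per well in their growth media and exposed to 12 concentrations from 40 µM to 1 nM, delivered from DMSO, in triplicate. After 24 h, caspase-3/7 activity was read by Caspase-Glo luminescence. Data were normalized and ED50 was fitted by variable-slope nonlinear regression.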

PC-3 [4] = test: Cytotoxicity against human PC3 cells assessed as reduction in cell viability after 48 hrs by ATPlite-based luminescent assay; settings: PC-3, 48 h
Summary of the method: (§3)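 Cells were grown […] with 10% FBS, glutamax, NEAA and pen/strep at 37 °C, 5% CO2. Media were DMEM for RPE-1, HepG2 and BJ (BJ plus 10 ng/ml bFGF), F-12K for PC3, and IMDM for K562/HL-60. Cells were seeded at 500 per well and dosed from DMSO at 12 concentrations, 40 µM to 1 nM, in triplicate. After 48 h, intracellular ATP was read by luminescence. ED50 was obtained by variable-slope nonlinear regression.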

HL-60 [5] = test: Cytotoxicity against human HL60 cells assessed as reduction in cell viability after 48 hrs by ATPlite-based luminescent assay; settings: HL-60, 48 h; summary of the method: as §3
[6] = system: Staphylococcus epidermidis; test: Antibacterial activity against Staphylococcus epidermidis HK6966/08 clinical isolate after 48 hrs by microdilution assay; assay type: functional; settings: HK6966/08, 48 h
K562 [7] = test: Cytotoxicity against human K562 cells assessed as reduction in cell viability after 48 hrs by ATPlite-based luminescent assay; settings: K562, 48 h; summary of the method: as §3
Klebsiella pneumoniae [8] = test: Antibacterial activity against Klebsiella pneumoniae HK14368/08 clinical isolate after 24 hrs by microdilution assay; assay type: functional; settings: HK14368/08, 24 h
HepG2 [9] = test: Cytotoxicity against human HepG2 cells assessed as reduction in cell viability after 48 hrs by ATPlite-based luminescent assay; settings: HepG2, 48 h; summary of the method: as §3
Klebsiella pneumoniae [10] = test: Antibacterial activity against Klebsiella pneumoniae HK11750/08 clinical isolate after 48 hrs by microdilution assay; assay type: functional; settings: HK11750/08, 48 h
Staphylococcus aureus [11] = test: Antibacterial activity against methicillin-resistant Staphylococcus aureus HK5996/08 clinical isolate after 48 hrs by microdilution assay; assay type: functional; settings: HK5996/08, 48 h
TERT-RPE1 [12] = test: Induction of apoptosis in human RPE1 cells assessed as caspase 3/7 activity after 24 hrs by caspase-glo luminescent assay; assay type: cell-based; settings: RPE-1, 24 h; summary of the method: as §2
HepG2 [13] = test: Induction of apoptosis in human HepG2 cells assessed as caspase 3/7 activity after 24 hrs by caspase-glo luminescent assay; assay type: cell-based; settings: HepG2, 24 h; summary of the method: as §2
Staphylococcus aureus [14] = test: Antibacterial activity against Staphylococcus aureus ATCC 6538 after 48 hrs by microdilution assay; assay type: functional; settings: ATCC 6538, 48 h
Pseudomonas aeruginosa [15] = test: Antibacterial activity against Pseudomonas aeruginosa ATCC 9027 after 24 hrs by microdilution assay; assay type: functional; settings: ATCC 9027, 24 h; summary of the method: as §1
BJ = test: Cytotoxicity against human BJ cells assessed as reduction in cell viability after 48 hrs by ATPlite-based luminescent assay; summary of the method: as §3
Enterococcus sp. [16] = test: Antibacterial activity against Enterococcus sp. HK14365/08 clinical isolate after 24 hrs by microdilution assay; assay type: functional; settings: HK14365/08, 24 h
K562 [17] = test: Induction of apoptosis in human K562 cells assessed as caspase 3/7 activity after 24 hrs by caspase-glo luminescent assay; assay type: cell-based; settings: K562, 24 h; summary of the method: as §2
Pseudomonas aeruginosa [18] = test: Antibacterial activity against Pseudomonas aeruginosa ATCC 9027 after 48 hrs by microdilution assay; assay type: functional; settings: ATCC 9027, 48 h; summary of the method: as §1
Staphylococcus aureus [19] = test: Antibacterial activity against methicillin-resistant Staphylococcus aureus HK5996/08 clinical isolate after 24 hrs by microdilution assay; assay type: functional; settings: HK5996/08, 24 h
Klebsiella pneumoniae [20] = test: Antibacterial activity against Klebsiella pneumoniae HK11750/08 clinical isolate after 24 hrs by microdilution assay; assay type: functional; settings: HK11750/08, 24 h
PC-3 [21] = test: Induction of apoptosis in human PC3 cells assessed as caspase 3/7 activity after 24 hrs by caspase-glo luminescent assay; assay type: cell-based; settings: PC-3, 24 h; summary of the method: as §2
Klebsiella pneumoniae [22] = test: Antibacterial activity against Klebsiella pneumoniae HK14368/08 clinical isolate after 48 hrs by microdilution assay; assay type: functional; settings: HK14368/08, 48 h
Staphylococcus aureus [23] = test: Antibacterial activity against Staphylococcus aureus ATCC 6538 after 24 hrs by microdilution assay; assay type: functional; settings: ATCC 6538, 24 h
TERT-RPE1 [24] = test: Cytotoxicity against human RPE1 cells assessed as reduction in cell viability after 48 hrs by ATPlite-based luminescent assay; settings: RPE-1, 48 h; summary of the method: as §3
Escherichia coli [25] = test: Antibacterial activity against Escherichia coli ATCC 8739 after 24 hrs by microdilution assay; assay type: functional; settings: ATCC 8739, 24 h; summary of the method: as §1
Enterococcus sp. [26] = test: Antibacterial activity against Enterococcus sp. HK14365/08 clinical isolate after 48 hrs by microdilution assay; assay type: functional; settings: HK14365/08, 48 h

Row | Compound | MIC95 [1] [µM] | MIC95 (Escherichia coli [2]) [µM] | IC50 (MCF7) [µM] | IC50 (HL-60 [3]) [µM] | IC50 (PC-3 [4]) [µM] | IC50 (HL-60 [5]) [µM] | MIC95 [6] [µM] | IC50 (K562 [7]) [µM] | MIC95 (Klebsiella pneumoniae [8]) [µM] | IC50 (HepG2 [9]) [µM] | MIC95 (Klebsiella pneumoniae [10]) [µM] | MIC95 (Staphylococcus aureus [11]) [µM] | IC50 (TERT-RPE1 [12]) [µM] | IC50 (HepG2 [13]) [µM] | MIC95 (Staphylococcus aureus [14]) [µM] | MIC95 (Pseudomonas aeruginosa [15]) [µM] | IC50 (BJ) [µM] | MIC95 (Enterococcus sp. [16]) [µM] | IC50 (K562 [17]) [µM] | MIC95 (Pseudomonas aeruginosa [18]) [µM] | other results
1 | CC(=O)OCC1(COC(C)=O)OC(=O)C(c2ccc(Br)cc2)=C1c1ccc(C)cc1 | > 125 | > 125 | > 40 | > 40 | > 40 | > 40 | > 125 | > 40 | > 125 | > 40 | > 125 | > 125 | > 40 | > 40 | > 125 | > 125 | > 40 | > 125 | > 40 | > 125 | MIC95 (Staphylococcus aureus [19]): > 125 µM; MIC95 (Klebsiella pneumoniae [20]): > 125 µM; IC50 (PC-3 [21]): > 40 µM; MIC95 (Klebsiella pneumoniae [22]): > 125 µM; MIC95 (Staphylococcus aureus [23]): > 125 µM; IC50 (TERT-RPE1 [24]): > 40 µM; MIC95 (Escherichia coli [25]): > 125 µM; MIC95 (Enterococcus sp. [26]): > 125 µM
2 | COc1ccc(C2=C(c3ccc4c(c3)OCO4)COC2=O)cc1 | 125 (≈ 38.8 µg/mL) | > 500 | > 40 | > 40 | > 40 | 15.5 | 500 (≈ 155 µg/mL) | 15.7 | > 500 | > 40 | > 500 | > 500 | > 40 | > 40 | 15.6 (≈ 4.85 µg/mL) | > 500 | > 40 | > 500 | > 40 | > 500 | MIC95 (Staphylococcus aureus [19]): > 500 µM; MIC95 (Klebsiella pneumoniae [20]): > 500 µM; IC50 (PC-3 [21]): > 40 µM; MIC95 (Klebsiella pneumoniae [22]): > 500 µM; MIC95 (Staphylococcus aureus [23]): 7.81 µM (≈ 2.42 µg/mL); IC50 (TERT-RPE1 [24]): > 40 µM; MIC95 (Escherichia coli [25]): > 500 µM; MIC95 (Enterococcus sp. [26]): > 500 µM
3 | O=C1OCC(c2ccccc2)=C1c1ccc(F)cc1 | 125 (≈ 31.8 µg/mL) | > 500 | > 40 | > 40 | > 40 | > 40 | 125 (≈ 31.8 µg/mL) | > 40 | > 500 | > 40 | > 500 | 125 (≈ 31.8 µg/mL) | > 40 | > 40 | 15.6 (≈ 3.97 µg/mL) | > 500 | > 40 | > 500 | > 40 | > 500 | MIC95 (Staphylococcus aureus [19]): 125 µM (≈ 31.8 µg/mL); MIC95 (Klebsiella pneumoniae [20]): > 500 µM; IC50 (PC-3 [21]): > 40 µM; MIC95 (Klebsiella pneumoniae [22]): > 500 µM; MIC95 (Staphylococcus aureus [23]): 15.6 µM (≈ 3.97 µg/mL); IC50 (TERT-RPE1 [24]): > 40 µM; MIC95 (Escherichia coli [25]): > 500 µM; MIC95 (Enterococcus sp. [26]): > 500 µM
4 | O=C1OCC(c2ccc(C(F)(F)F)cc2)=C1c1c[nH]c2ccccc12 | > 125 | > 125 | > 40 | 2.94 | > 40 | 0.67 | > 125 | 0.26 | > 125 | > 40 | > 125 | > 125 | 1.54 | > 40 | > 125 | > 125 | > 40 | > 125 | > 40 | > 125 | MIC95 (Staphylococcus aureus [19]): > 125 µM; MIC95 (Klebsiella pneumoniae [20]): > 125 µM; IC50 (PC-3 [21]): > 40 µM; MIC95 (Klebsiella pneumoniae [22]): > 125 µM; MIC95 (Staphylococcus aureus [23]): > 125 µM; IC50 (TERT-RPE1 [24]): 0.87 µM; MIC95 (Escherichia coli [25]): > 125 µM; MIC95 (Enterococcus sp. [26]): > 125 µM
